# Laboratory results reported in ChEMBL document CHEMBL3352597, “Heck products of parthenolide and melampomagnolide-B as anticancer modulators that modify cell cycle progression” (Eur J Med Chem, 2014).
# Activity calls are given as the source filed them. The rule behind the calls is not given here.
# Assays:
# [1] = Anticancer activity against human BT549 cells assessed as growth inhibition at 10^-5 M; assay type: functional; settings: BT-549, read-out: GI
# In short: (§1)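 NCI-60 human tumour cell line panel screened at a single concentration of 10^-5 M; value is percent growth inhibition relative to untreated growth.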
# Oocyte = test: Induction of immature stage VI Xenopus oocyte maturation assessed as spontaneous maturation measured as germinal vesicle (nuclear) breakdown at 100 uM after overnight incubation; assay type: functional, cell-based
# In short: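 Isolated Xenopus oocytes (20 per well) incubated overnight with compound in DMSO at 100 μM final, no progesterone. The next morning, GVBD is scored as a white spot at the animal pole. Rate is expressed relative to DMSO controls, where 2.0 means spontaneous maturation.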
# CCRF-CEM = test: Anticancer activity against human CCRF-CEM cells assessed as growth inhibition at 10^-5 M; assay type: functional; settings: read-out: GI; in short: as §1
compound,measurement,setting,value
C[C@@]12CC/C=C(/CO)CC[C@@H]3/C(=C\c4ccccc4Br)C(=O)O[C@@H]3[C@@H]1O2,inhibition of growth at 10 µM,[1],24.2%
same,Activity,Oocyte,Active
same,inhibition of growth at 10 µM,CCRF-CEM,28.5%
